Compound activity (PubChem)
GSTO1 counter – inhibitors of recombinant GSTO1, primary screen, counter-screen for RBBP9 inhibitor project, biochemical, fluorescence polarization | Glutathione S-transferase omega-1 (Homo sapiens), P78417 | activity-based probe fluorescence polarization | inhibition, % at 5.96 µM | 300,000 tested, 1.1% active | AID 1974, 2009;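 active means inhibition above the campaign mean inhibition plus 3 SD, cut at about 35% in these data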;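 further: 0% = GSTO1-1 with DMSO and 100% = wells lacking GSTO1-1 enzyme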
Target sequence (P78417 whole entry, looked up): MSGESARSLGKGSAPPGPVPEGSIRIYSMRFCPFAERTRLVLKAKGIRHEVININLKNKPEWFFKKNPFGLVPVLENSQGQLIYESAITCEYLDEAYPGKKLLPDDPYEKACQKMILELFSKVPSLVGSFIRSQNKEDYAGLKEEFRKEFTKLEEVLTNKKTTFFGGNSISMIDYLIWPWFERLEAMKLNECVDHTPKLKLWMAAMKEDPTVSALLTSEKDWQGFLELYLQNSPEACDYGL
Fh CTSL1 inh – Fasciola hepatica cathepsin L1 inhibitors, primary screen, counter-screen for PFM18AAP inhibitor project, biochemical, QFRET, fluorogenic peptide substrate. recombinant F. hepatica cathepsin L1, Z-Leu-Arg-MCA fluorescence. inhibition, % at 5.96 µM. 300,000 tested, 0.49% active;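 active means inhibition above the mean of all tested compounds plus 3 SD, set per screening campaign, cut at about 17% in these data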;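 further: 0% = plate median of test compound wells and 100% = 1 µM Z-Phe-Ala-diazomethylketone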
TDP2 inh – human TDP2 enzyme inhibitors, primary screen, biochemical, epi absorbance, recombinant enzyme; Tyrosyl-DNA phosphodiesterase 2 (Homo sapiens), O95551; T5PNP hydrolysis, p-nitrophenol absorbance 415 nm; inhibition, % at 12.8 µM; 370,000 tested, 0.34% active; AID 720702, 2013;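 active means inhibition above the mean of all tested compounds plus 3 SD, set per campaign, cut at about 25% in these data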;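 further: 0% = DMSO with enzyme and 100% = buffer with substrate but no TDP2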
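Material: recombinant human TDP2; quantity: TDP2 enzyme at 120 nM final; medium: Tris-HCl pH 7.5 with MgCl2; compound: single concentration, 12.8 µM nominal, with 1% DMSO; incubation: 2 h enzyme incubation at 37 °C; signal: epi absorbance; measure: percent inhibition; benchmarks: high control without enzyme, low control DMSO plus TDP2; repeats: singlicate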
PRMT1 FP inh – PRMT1 methyltransferase inhibitors, primary screen, biochemical, fluorescence polarization | inhibition, % at 2.79 µM | 370,000 tested, 1.3% active | AID 652257, 2013 | recombinant PRMT1, activity-based probe fluorescence polarization;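 active means inhibition above about 21% made by adding two undisclosed values, limit read from the data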
Target sequence (Q99873 whole entry, looked up): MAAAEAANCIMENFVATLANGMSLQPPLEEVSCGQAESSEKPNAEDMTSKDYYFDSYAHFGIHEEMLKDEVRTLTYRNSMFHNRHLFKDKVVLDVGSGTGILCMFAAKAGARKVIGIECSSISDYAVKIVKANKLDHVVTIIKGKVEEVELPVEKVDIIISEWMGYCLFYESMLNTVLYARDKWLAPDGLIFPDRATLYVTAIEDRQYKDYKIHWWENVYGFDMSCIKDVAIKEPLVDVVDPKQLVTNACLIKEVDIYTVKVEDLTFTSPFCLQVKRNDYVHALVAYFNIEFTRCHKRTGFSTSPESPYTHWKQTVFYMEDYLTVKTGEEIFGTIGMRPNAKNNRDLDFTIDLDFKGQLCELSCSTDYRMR
PAD4 inh – human PAD4 inhibitors, primary screen, biochemical, fluorescence polarization, 1536-well format; Protein-arginine deiminase type-4 (Homo sapiens), Q9UM07; recombinant PAD4, RCA probe fluorescence polarization; inhibition, % at 6.36 µM; 330,000 tested, 0.41% active; AID 485272, 2010;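 active means percent inhibition above a cutoff equal to the mean of all tested compounds plus 3 SD, cut at about 15% in these data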;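 further: 0% = PAD4 with RCA probe and DMSO and 100% = probe without PAD4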
TDP2 inh conf – human TDP2 enzyme inhibitors, retest, confirmation, biochemical, epi absorbance, recombinant enzyme. inhibition, % at 12.8 µM. shares compounds with TDP2 inh. AID 743263, 2014. 1,100 tested, 22% active. absorbance read-out; in the data active means inhibition above about 25%;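 further: 0% = vehicle with enzyme and 100% = no enzyme buffer only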
Numbers without * were called inactive; . = no result given. Hits are enriched below; roughly 2.5% of the tested compounds scored in any of these assays.

SMILES | GSTO1 counter | Fh CTSL1 inh | TDP2 inh | PRMT1 FP inh | PAD4 inh | TDP2 inh conf
CN(C(=O)c1cccs1)c1ccccc1C(=O)O | -5.2 | -1.2 | 42.2* | 1.7 | -3.5 | 5.2
COc1cc(C(C)=O)ccc1OCC(O)CN1CCN(c2ccccn2)CC1 (centres undefined) | 12.3 | 0.7 | 26.3* | -3.3 | -5.1 | -1.1
COC(=O)N1C[C@H](OC)[C@H]2C[C@@H]1c1ccccc1O2 | . | . | 3.8 | 1.1 | . | .
COc1ccc(COC(=O)c2cccc(S(=O)(=O)N3CCN(C(C)=O)CC3)c2)cc1F | -8.0 | -0.5 | 25.2* | 1.8 | -2.2 | 6.6
COc1ccccc1Cc1c(-c2ccc(OC)c(OC)c2)nc2cc(C)c(Br)c(C)n12 | . | . | 32.6* | 7.8 | . | 1.6
C[C@H]1C2CC(OC(=O)Nc3ccc(F)cc3)C(C2)[C@H]2CCCCN21 (some centres undefined) | . | . | 5.9 | 3.0 | . | .
O=C(Nc1ccc(F)c(C(F)(F)F)c1)Nc1nnc(-c2ccncc2)s1 | . | . | -6.5 | 4.6 | . | .
CCCC[C@H](C(=O)N(CC)c1ccccc1)[C@@H](O)c1ccc(Cl)cc1 | . | . | 1.6 | -0.2 | . | .
Cc1[nH]c(C)c(S(=O)(=O)N(C)Cc2ccccc2)c1C(=O)N1CCCC1 | -0.2 | -2.2 | 27.6* | -3.4 | 0.8 | -3.6
CN(Cc1cn(CC2CCCCC2)nn1)S(=O)(=O)c1ccccc1Br | . | . | 4.0 | 2.3 | . | .
N#Cc1ccccc1S(=O)(=O)N1CCN(CC(O)COc2ccccc2F)CC1 (centres undefined) | -3.6 | 7.2 | 28.5* | 4.9 | 1.4 | 8.2
COc1ccc(CCNC(=O)c2ccccc2C(=O)NCCc2ccc(OC)cc2)cc1 | 11.2 | -7.2 | -8.3 | 3.6 | -0.4 | .
CC(C)[C@H](NC(=O)[C@H](C)NC(=O)OC(C)(C)C)C(=O)N1CCC2CCN(Cc3ccccc3)CC21 (some centres undefined) | . | . | 2.8 | 9.4 | . | .
C=CCCC(=O)N1C[C@H]2CCN(C)[C@H]2C[C@H]1c1ccccc1Br | . | . | -3.0 | -1.7 | . | .
Cc1ccccc1S(=O)Cc1ccc(C(=O)N2CCN(C(=O)c3ccco3)CC2)o1 (centres undefined) | 7.0 | 0.9 | 39.3* | -1.7 | 0.1 | -3.1
O=C(NC1CCCCN(Cc2cccc(Cl)c2)C1=O)c1ccc(F)c(F)c1 (centres undefined) | . | . | 0.4 | 2.8 | . | .
Cc1nn(CCO)c(N)c1C1(O)C(=O)Nc2c(Cl)cc(Cl)cc21 (centres undefined) | 24.3 | -2.3 | 28.4* | -0.5 | -2.7 | 1.4
O=C(c1cccnc1)N1CCN(Cc2ccc3ccccc3c2)CC1 | 3.6 | 3.1 | 30.6* | 2.6 | -1.2 | -0.3
O=C(CSc1nnc(COc2ccccc2Cl)o1)Nc1ccccc1 | . | . | 8.5 | 2.0 | 1.9 | .
NC(=O)c1ncn([C@@H]2O[C@H](C(=O)N[C@H](Cc3c[nH]c4ccccc34)C(=O)N3CCN(C(=O)C4CC4)CC3)[C@@H](O)[C@H]2O)n1 | . | . | -5.0 | 0.5 | . | .
CCCNC(=O)Cn1nc(C)n2c(cc3cc(F)ccc32)c1=O | . | . | 2.8 | -1.9 | . | .
CC1(C)Cc2c(c(N3CCOCC3)nc3sc(C(=O)Nc4cccc(Cl)c4)c(N)c23)CO1 | 2.6 | -0.3 | 2.6 | 8.2 | 2.3 | .
Cc1nnc(N/N=C/c2ccc([N+](=O)[O-])cc2)n1N | -0.8 | -2.1 | 55.1* | 10.3 | 5.3 | 0.1
COC[C@@H](OC(C)=O)[C@H]1OCc2ccccc2[C@@H]1/C=C/c1ccccc1 | . | . | -1.3 | -2.2 | . | .
COc1ccc(-n2c(SCC(=O)Nc3ccccc3OC)nc(O)cc2=O)cc1 | 5.3 | 4.8 | 3.6 | 1.4 | 1.3 | .
SMILES | GSTO1 counter | Fh CTSL1 inh | TDP2 inh | PRMT1 FP inh | PAD4 inh | TDP2 inh conf
CCC(Oc1ccccc1)C(=O)Nc1ccc(C)c(S(=O)(=O)N2CCOCC2)c1 (centres undefined) | -2.1 | -2.9 | 28.9* | 1.9 | 2.1 | 4.8
O=C(O)CN1C(=O)/C(=C\c2cc(Br)ccc2OCc2ccc(Cl)cc2)SC1=S | . | . | 26.0* | 18.6 | . | 17.4
Cc1nc(COC(=O)c2cc(O)c3ccccc3c2O)cs1 | . | . | 25.5* | 10.9 | . | 6.0
COCCNC(=O)C[C@H]1CC[C@H]2[C@@H](COc3ccc(NC(=O)Nc4cccc(F)c4)cc3C(=O)N2C)O1 | . | . | 1.7 | 5.0 | . | .
c1ccc(Cc2nnc3sc(-c4ccncc4)nn23)cc1 | -6.2 | -4.6 | 1.9 | -0.2 | 3.6 | .
O=C(OC12CCCN(C1)/C(=C/c1cccc(Cl)c1)C2)c1cccc(F)c1 (centres undefined) | . | . | -0.3 | -6.6 | . | .
C[C@H](O)[C@@H]1CN2CCc3ccc(N4CCOCC4)cc3[C@@H]2C[C@@H]1N(C)C(=O)c1cccc(Cl)c1 | . | . | 3.3 | -0.9 | . | .
O=C1Nc2ccccc2C1Cc1ccccn1 (centres undefined) | -2.0 | 2.8 | 16.8 | 0.2 | 6.7 | .
CCCCCCCCN1C(=O)[C@@H](CC(=O)N2CCSCC2)C[C@@]2(C(=O)OC)C1=C[C@H](C(C)C)O[C@@H]2C1CC1 | . | . | -10.8 | 1.0 | . | .
COC1=C(Nc2ccc(C)cc2)C(=O)c2ccccc2C1=O | 32.4 | -5.8 | 55.0* | -2.1 | -8.5 | 15.6
O=C(NC(N1CCOCC1)C(Cl)(Cl)Cl)c1ccccc1Cl (centres undefined) | 13.4 | 1.7 | 26.8* | 2.8 | 1.1 | 7.9
COc1ccc(CCNC(=O)c2ccccc2)cc1 | 3.1 | -1.8 | 69.7* | 1.8 | -7.1 | 2.1
Cc1[nH]c2ccccc2c1C(=O)CN1C(=O)C(=O)N(C2CCCC2)C1=O | 1.8 | 0.8 | 26.5* | 0.0 | -2.3 | 4.0
COc1ccccc1/C=C/C(=O)OCC(=O)Nc1ccc(Cl)cn1 | 0.7 | -15.1 | 29.1* | -0.1 | -3.5 | -1.4
CCn1c(O)c(C2=c3ccccc3=NC2=O)c2cc(Br)ccc21 | 1.7 | 8.8 | -0.2 | 11.8 | 2.0 | .
CCOC(=O)C1CCN(CC(=O)N2C(C)CCCC2C)CC1 (centres undefined) | 4.9 | -1.1 | 26.5* | 1.6 | -1.8 | 1.2
Cc1cc(C)c(C(N)=O)c(Nc2cccc3ccccc23)n1 | 0.3 | -1.6 | 24.7* | -0.2 | 2.3 | 8.5
COc1ccc(N2C(=O)CC(N(CCc3ccc(OC)c(OC)c3)C(=S)Nc3ccccc3)C2=O)cc1 (centres undefined) | -4.8 | 0.0 | 3.0 | 0.1 | 0.6 | .
COC(=O)[C@]12C[C@H](CC(=O)NCc3cccc(C(F)(F)F)c3)C(=O)N(Cc3cccc4ccccc34)C1=C[C@H](C(C)(C)C)O[C@@H]2C | . | . | -3.4 | 2.5 | . | .
CN1CCN(CC(=O)Nc2ccc(S(=O)(=O)N(C)C)cc2)CC1 | -1.0 | -3.5 | 33.5* | 2.9 | 1.9 | 9.7
Cn1c(SCC(=O)Nc2ccc3[nH]c(=O)[nH]c3c2)nnc1-c1ccc(F)cc1 | -5.1 | -1.8 | 28.6* | -5.0 | -2.8 | 1.1
Cc1c[nH]c2cccc(-c3ccc4c(c3)OCO4)c12 | . | . | 5.5 | -0.7 | . | .
CC(C)c1ccc(OCCCN2CCC(C(O)(c3ccccc3)c3ccccc3)CC2)cc1 | . | . | -4.0 | -2.3 | . | .
